Legend:
Assay type in all cases: functional
[1] = tested on: Mus musculus; assay: The compound was tested for increase in life span for mice implanted intraperitoneally with P-388/FU Leukemia cell line at 40 mg/kg; conditions: P388, ip, route intraperitoneal
How it was run: (§1)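 Male BDF1 mice, six per group, implanted ip with 1×10^6 P-388/0 or P-388/FU cells on day 0. Dosed ip daily for 5 days from 24 h post-implant, in saline or Emulphor 620 vehicle. Mice observed until death. %ILS = (T/C − 1)×100, from median survival of treated mice (T) versus saline-treated controls (C).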

[2] = tested on: Mus musculus; assay: The compound was tested for increase in life span for mice implanted intraperitoneally with P-388/FU Leukemia cell line at 20 mg/kg; conditions: P388, ip, route intraperitoneal; how it was run: as §1
[3] = tested on: Mus musculus; assay: The compound was tested for increase in life span for mice implanted intraperitoneally with P-388/0 Leukemia cell line at 20 mg/kg; conditions: P388, ip, route intraperitoneal; how it was run: as §1
[4] = tested on: Mus musculus; assay: The compound was tested for increase in life span for mice implanted intraperitoneally with P-388/0 Leukemia cell line at 30 mg/kg; conditions: P388, ip, route intraperitoneal; how it was run: as §1
[5] = tested on: Mus musculus; assay: The compound was tested for increase in life span for mice implanted intraperitoneally with P-388/FU Leukemia cell line at 30 mg/kg; conditions: P388, ip, route intraperitoneal; how it was run: as §1
[6] = tested on: Mus musculus; assay: The compound was tested for mean survival time for 15 mice implanted Intraperitoneally with P-388/0 Leukemia cell line at 20 mg/kg; conditions: route intraperitoneal
How it was run: (§2)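 P-388/0 or P-388/FU cells (1×10^6) implanted ip into male BDF1 mice on day 0. Dosing was ip, daily for 5 consecutive days beginning 24 h later, in saline or Emulphor 620 vehicle. Six mice per treated group. Animals followed to death and median survival time recorded in days. The control group had 15 mice.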

[7] = tested on: Mus musculus; assay: The compound was tested for mean survival time for 15 mice implanted Intraperitoneally with P-388/0 Leukemia cell line at 30 mg/kg; conditions: route intraperitoneal; how it was run: as §2
[8] = tested on: Mus musculus; assay: The compound was tested for mean survival time for 15 mice implanted Intraperitoneally with P-388/FU Leukemia cell line at 20 mg/kg; conditions: route intraperitoneal; how it was run: as §2
[9] = tested on: Mus musculus; assay: The compound was tested for mean survival time for 15 mice implanted Intraperitoneally with P-388/FU Leukemia cell line at 30 mg/kg; conditions: route intraperitoneal; how it was run: as §2
[10] = tested on: Mus musculus; assay: The compound was tested for mean survival time for 15 mice implanted Intraperitoneally with P-388/FU Leukemia cell line at 40 mg/kg; conditions: route intraperitoneal; how it was run: as §2
[11] = tested on: Mus musculus; assay: The compound was tested for change in weight for mice implanted intraperitoneally with P-388/0 Leukemia cell line at 20 mg/kg; conditions: route intraperitoneal
How it was run: (§3)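 Male BDF1 mice (six per group, average 22 g) given 1×10^6 P-388 cells ip on day 0. Drug dosed ip once daily for 5 consecutive days, starting 24 h after implantation, in 0.9% saline or, where insoluble, Emulphor 620. Percentage body-weight change recorded per dose group.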

[12] = tested on: Mus musculus; assay: The compound was tested for change in weight for mice implanted intraperitoneally with P-388/0 Leukemia cell line at 30 mg/kg; conditions: route intraperitoneal; how it was run: as §3
[13] = tested on: Mus musculus; assay: The compound was tested for change in weight for mice implanted intraperitoneally with P-388/FU Leukemia cell line at 20 mg/kg; conditions: route intraperitoneal; how it was run: as §3
[14] = tested on: Mus musculus; assay: The compound was tested for change in weight for mice implanted intraperitoneally with P-388/FU Leukemia cell line at 30 mg/kg; conditions: route intraperitoneal; how it was run: as §3
[15] = tested on: Mus musculus; assay: The compound was tested for change in weight for mice implanted intraperitoneally with P-388/FU Leukemia cell line at 40 mg/kg; conditions: route intraperitoneal; how it was run: as §3
[16] = tested on: Mus musculus; assay: The compound was tested for increase in life span for mice implanted intraperitoneally with P-388/FU Leukemia cell line at 67 mg/kg; conditions: P388, ip, route intraperitoneal; how it was run: as §1
[17] = tested on: Mus musculus; assay: The compound was tested for increase in life span for mice implanted intraperitoneally with P-388/0 Leukemia cell line at 100 mg/kg; conditions: P388, ip, route intraperitoneal; how it was run: as §1
[18] = tested on: Mus musculus; assay: The compound was tested for increase in life span for mice implanted intraperitoneally with P-388/0 Leukemia cell line at 150 mg/kg; conditions: P388, ip, route intraperitoneal; how it was run: as §1
[19] = tested on: Mus musculus; assay: The compound was tested for increase in life span for mice implanted intraperitoneally with P-388/0 Leukemia cell line at 67 mg/kg; conditions: P388, ip, route intraperitoneal; how it was run: as §1
[20] = tested on: Mus musculus; assay: The compound was tested for increase in life span for mice implanted intraperitoneally with P-388/FU Leukemia cell line at 100 mg/kg; conditions: P388, ip, route intraperitoneal; how it was run: as §1
[21] = tested on: Mus musculus; assay: The compound was tested for increase in life span for mice implanted intraperitoneally with P-388/FU Leukemia cell line at 150 mg/kg; conditions: P388, ip, route intraperitoneal; how it was run: as §1
[22] = tested on: Mus musculus; assay: The compound was tested for mean survival time for 15 mice implanted Intraperitoneally with P-388/0 Leukemia cell line at 100 mg/kg; conditions: route intraperitoneal; how it was run: as §2
[23] = tested on: Mus musculus; assay: The compound was tested for mean survival time for 15 mice implanted Intraperitoneally with P-388/0 Leukemia cell line at 150 mg/kg; conditions: route intraperitoneal; how it was run: as §2
[24] = tested on: Mus musculus; assay: The compound was tested for mean survival time for 15 mice implanted Intraperitoneally with P-388/0 Leukemia cell line at 67 mg/kg; conditions: route intraperitoneal; how it was run: as §2
[25] = tested on: Mus musculus; assay: The compound was tested for mean survival time for 15 mice implanted Intraperitoneally with P-388/FU Leukemia cell line at 100 mg/kg; conditions: route intraperitoneal; how it was run: as §2
[26] = tested on: Mus musculus; assay: The compound was tested for mean survival time for 15 mice implanted Intraperitoneally with P-388/FU Leukemia cell line at 150 mg/kg; conditions: route intraperitoneal; how it was run: as §2
[27] = tested on: Mus musculus; assay: The compound was tested for […] implanted Intraperitoneally with P-388/FU Leukemia cell line at 67 mg/kg; conditions: route intraperitoneal
[28] = tested on: Mus musculus; assay: The compound was tested for change in weight for mice implanted intraperitoneally with P-388/FU Leukemia cell line at 150 mg/kg; conditions: route intraperitoneal
How it was run: (§4)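 Male BDF1 mice inoculated ip on day 0 with 1 × 10^6 leukemia cells (six mice per group, average weight 22 g). Dosing ip once daily for 5 consecutive days starting 24 h after implantation. Fluoropyrimidine references in 0.9% saline; prodrugs formulated with Emulphor 620; vehicle controls 0.2 mL. Percent body weight change recorded per group.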

[29] = tested on: Mus musculus; assay: The compound was tested for change in weight for mice implanted intraperitoneally with P-388/0 Leukemia cell line at 100 mg/kg; conditions: route intraperitoneal; how it was run: as §4
[30] = tested on: Mus musculus; assay: The compound was tested for change in weight for mice implanted intraperitoneally with P-388/0 Leukemia cell line at 150 mg/kg; conditions: route intraperitoneal; how it was run: as §4
[31] = tested on: Mus musculus; assay: The compound was tested for change in weight for mice implanted intraperitoneally with P-388/0 Leukemia cell line at 67 mg/kg; conditions: route intraperitoneal; how it was run: as §4
[32] = tested on: Mus musculus; assay: The compound was tested for change in weight for mice implanted intraperitoneally with P-388/FU Leukemia cell line at 67 mg/kg; conditions: route intraperitoneal; how it was run: as §4
[33] = tested on: Mus musculus; assay: The compound was tested for change in weight for mice implanted intraperitoneally with P-388/FU Leukemia cell line at 100 mg/kg; conditions: route intraperitoneal; how it was run: as §4

O=c1[nH]cc(F)c(=O)[nH]1 [FLUOROURACIL]
ILS at 40 mg/kg [1]: -18%
ILS at 20 mg/kg [2]: -9%
ILS at 20 mg/kg [3]: 45%
ILS at 30 mg/kg [4]: 55%
ILS at 30 mg/kg [5]: -18%
MST [6]: 16 days
MST [7]: 17 days
MST [8]: 10 days
MST [9]: 9 days
MST [10]: 9 days
Weight change [11]: -5%
Weight change [12]: -15%
Weight change [13]: -6%
Weight change [14]: -15%
Weight change [15]: -18%

O=c1[nH]c(=O)n([C@H]2C[C@H](O)[C@@H](CO)O2)cc1F [FLOXURIDINE]
ILS at 67 mg/kg [16]: 9%
ILS at 100 mg/kg [17]: 73%
ILS at 150 mg/kg [18]: 82%
ILS at 67 mg/kg [19]: 45%
ILS at 100 mg/kg [20]: 18%
ILS at 150 mg/kg [21]: 18%
MST [22]: 19 days
MST [23]: 20 days
MST [24]: 16 days
MST [25]: 13 days
MST [26]: 13 days
MST [27]: 12 days
Weight change [28]: -10%
Weight change [29]: -4%
Weight change [30]: -5%
Weight change [31]: -2%
Weight change [32]: -6%
Weight change [33]: -10%

— ChEMBL document CHEMBL1127405, “Synthesis and antitumor evaluation of bis[(pivaloyloxy)methyl] 2'-deoxy-5-fluorouridine 5'-monophosphate (FdUMP): a strategy to introduce nucleotides into cells” (J Med Chem, 1994)
